In ChEMBL document CHEMBL1158454, “Discovery of a potent and orally active hedgehog pathway antagonist (IPI-926)” (J Med Chem, 2009):
Activity calls are given as the source filed them.

Key:
[1] = Oral bioavailability in CD1 mouse at 5 mg/kg; assay type: ADME, organism-based; conditions: in vivo
[2] = Oral bioavailability in Sprague-Dawley rat at 5 mg/kg; assay type: ADME, organism-based; conditions: in vivo
[3] = Oral bioavailability in Beagle dog at 4 mg/kg; assay type: ADME, organism-based, Canis lupus familiaris; conditions: in vivo
[4] = Oral bioavailability in cynomolgus monkey at 4 mg/kg; assay type: ADME, organism-based, Macaca fascicularis; conditions: in vivo
[5] = Plasma clearance in CD1 mouse at 1 mg/kg, iv; assay type: ADME, organism-based; set-up: dose 1 mg/kg, route intravenous
Summary of the method: (§1)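 Plasma sampled at 0.083-24 h (T_last 24 h), protein-precipitated with acetonitrile containing jervine internal standard, and quantified by LC/MS/MS. Parameters taken from the concentration-time profile.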

[6] = Plasma clearance in Sprague-Dawley rat at 1 mg/kg, iv; assay type: ADME, organism-based; set-up: dose 1 mg/kg, route intravenous; summary of the method: as §1
[7] = Plasma clearance in Beagle dog at 1 mg/kg, iv; assay type: ADME, organism-based, Canis lupus familiaris; set-up: dose 1 mg/kg, route intravenous; summary of the method: as §1
[8] = Plasma clearance in cynomolgus monkey at 1 mg/kg, iv; assay type: ADME, organism-based, Macaca fascicularis; set-up: dose 1 mg/kg, route intravenous; summary of the method: as §1
[9] = Volume of distribution in CD1 mouse at 1 mg/kg, iv; assay type: ADME, organism-based; set-up: dose 1 mg/kg, route intravenous; conditions: in vivo; summary of the method: as §1
[10] = Volume of distribution in Sprague-Dawley rat at 1 mg/kg, iv; assay type: ADME, organism-based; set-up: dose 1 mg/kg, route intravenous; conditions: in vivo; summary of the method: as §1
[11] = Volume of distribution in Beagle dog at 1 mg/kg, iv; assay type: ADME, organism-based, Canis lupus familiaris; set-up: dose 1 mg/kg, route intravenous; conditions: in vivo; summary of the method: as §1
[12] = Elimination half life in CD1 mouse at 1 mg/kg, iv; assay type: ADME, organism-based; set-up: dose 1 mg/kg, route intravenous; conditions: in vivo, read-out: beta t1/2 (converted); summary of the method: as §1
[13] = Elimination half life in Sprague-Dawley rat at 1 mg/kg, iv; assay type: ADME, organism-based; set-up: dose 1 mg/kg, route intravenous; conditions: in vivo, read-out: beta t1/2 (converted); summary of the method: as §1
[14] = Elimination half life in Beagle dog at 1 mg/kg, iv; assay type: ADME, organism-based, Canis lupus familiaris; set-up: dose 1 mg/kg, route intravenous; conditions: in vivo, read-out: beta t1/2 (converted); summary of the method: as §1
[15] = Elimination half life in cynomolgus monkey at 1 mg/kg, iv; assay type: ADME, organism-based, Macaca fascicularis; set-up: dose 1 mg/kg, route intravenous; conditions: in vivo, read-out: beta t1/2 (converted); summary of the method: as §1
[16] = Toxicity in po dosed Ptc+/- Hic+/- mouse B837Tx cells allografted NOD/SCID mouse assessed as maximum tolerated dose after 5 days; assay type: organism-based; conditions: in vivo
Summary of the method: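 Tumor-bearing immunocompromised mice received repeat oral dosing for 5 days. MTD was defined as the dose tolerated by all animals (N = 3).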

[17] = Antitumor activity against Ptc+/- Hic+/- mouse B837Tx cells allografted in NOD/SCID mouse assessed as median time to unmeasurable tumor volume at 40 mg/kg, po administered daily for 21 days; assay type: functional
Summary of the method: (§2)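 NOD/SCID mice given 1 × 10^6 B837Tx cells in the right hind flank. Once tumors reached about 100-200 mm³, N=10/group were gavaged daily for 21 days. Vehicle: 30% (w/w) HPBCD in 0.1 M citrate phosphate buffer, pH 3, dosing solutions 5-10 mg/mL. Tumors measured in two perpendicular dimensions by caliper 3 times weekly. Regrowth monitored over a 21-day post-treatment phase.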

[18] = Antitumor activity against Ptc+/- Hic+/- mouse B837Tx cells allografted in NOD/SCID mouse assessed as tumor-free interval on 21 days post treatment at 40 mg/kg, po administered daily for 21 days; assay type: functional; summary of the method: as §2
Mus musculus = experiment: Antitumor activity against Ptc+/- Hic+/- mouse B837Tx cells allografted in NOD/SCID mouse assessed as effect on recurrence rate on post treatment at 40 mg/kg, po administered daily for 21 days; assay type: functional, organism-based; set-up: dose 40 mg/kg; summary of the method: as §2
Protein smoothened = Protein smoothened (Homo sapiens, UniProt Q99835); experiment: Inhibition of human recombinant SMO expressed in mouse C3H10T1/2 cells assessed as inhibition of association of BODIPY-cyclopamine; assay type: cell-based, C3H 10T1/2
Protein smoothened, sequence (Q99835 whole entry): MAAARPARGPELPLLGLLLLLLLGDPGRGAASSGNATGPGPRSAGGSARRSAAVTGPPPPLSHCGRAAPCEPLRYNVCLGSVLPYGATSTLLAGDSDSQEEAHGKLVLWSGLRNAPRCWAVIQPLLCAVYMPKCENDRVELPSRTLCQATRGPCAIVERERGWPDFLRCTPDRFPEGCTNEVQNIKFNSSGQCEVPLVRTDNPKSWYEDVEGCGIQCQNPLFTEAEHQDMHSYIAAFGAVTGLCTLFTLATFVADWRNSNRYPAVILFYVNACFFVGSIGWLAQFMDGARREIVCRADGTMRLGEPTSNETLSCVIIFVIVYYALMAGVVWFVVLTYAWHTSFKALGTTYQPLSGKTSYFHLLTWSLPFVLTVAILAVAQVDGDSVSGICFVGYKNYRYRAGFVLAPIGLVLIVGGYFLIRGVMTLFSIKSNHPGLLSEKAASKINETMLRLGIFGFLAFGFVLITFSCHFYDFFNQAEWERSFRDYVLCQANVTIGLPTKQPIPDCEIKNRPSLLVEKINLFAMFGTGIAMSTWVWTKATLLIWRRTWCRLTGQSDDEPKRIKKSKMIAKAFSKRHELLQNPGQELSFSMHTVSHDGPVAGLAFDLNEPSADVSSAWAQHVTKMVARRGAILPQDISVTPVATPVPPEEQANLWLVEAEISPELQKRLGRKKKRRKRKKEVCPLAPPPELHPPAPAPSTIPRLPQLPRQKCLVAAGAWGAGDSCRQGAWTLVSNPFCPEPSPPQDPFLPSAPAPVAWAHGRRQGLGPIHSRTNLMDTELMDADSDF

in vitro = conditions: human
[19] = Inhibition of HedgeHog pathway in mouse C3H10T1/2 cells assessed as inhibition of 20-(S)-hydroxysterol/22-(S)-hydroxysterol-induced osteoblastic differentiation after 72 hrs by alkaline phosphatase assay; conditions: C3H 10T1/2, 72 h
[20] = Volume of distribution in cynomolgus monkey at 1 mg/kg, iv; assay type: ADME, organism-based, Macaca fascicularis; set-up: dose 1 mg/kg, route intravenous; conditions: in vivo; summary of the method: as §1
[21] = Antitumor activity against Ptc+/- Hic+/- mouse B837Tx cells allografted in NOD/SCID mouse assessed as median time to unmeasurable tumor volume at 30 mg/kg, po administered daily for 21 days; assay type: functional; summary of the method: as §2
[22] = Antitumor activity against Ptc+/- Hic+/- mouse B837Tx cells allografted in NOD/SCID mouse assessed as tumor-free interval on 21 days post treatment at 30 mg/kg, po administered daily for 21 days; assay type: functional; summary of the method: as §2
[23] = Antitumor activity against Ptc+/- Hic+/- mouse B837Tx cells allografted in NOD/SCID mouse assessed as median time to unmeasurable tumor volume at 80 mg/kg, po administered daily for 21 days; assay type: functional; summary of the method: as §2
[24] = Antitumor activity against Ptc+/- Hic+/- mouse B837Tx cells allografted in NOD/SCID mouse assessed as tumor-free interval on 21 days post treatment at 80 mg/kg, po administered daily for 21 days; assay type: functional; summary of the method: as §2

Row | SMILES | bioavailability [1] [%] | bioavailability [2] [%] | bioavailability [3] [%] | bioavailability [4] [%] | clearance [5] [mL/min/kg] | clearance [6] [mL/min/kg] | clearance [7] [mL/min/kg] | clearance [8] [mL/min/kg] | Vd [9] [L/kg] | Vd [10] [L/kg] | Vd [11] [L/kg] | half-life [12] [h] | half-life [13] [h] | half-life [14] [h] | half-life [15] [h] | MTD at 120 h [16] [mg/kg] | half-life at 0.5 µM (in vitro; microsomes) [h] | EC50 [19] [nM] | Vd [20] [L/kg] | also measured
1 | CC1=C2C[C@H]3[C@@H](CC[C@@H]4C[C@H](NS(C)(=O)=O)CC[C@@]43C)[C@@H]2CC[C@@]2(C1)O[C@@H]1C[C@H](C)CN[C@H]1[C@H]2C [PATIDEGIB] | 100 | 100 | 50 | 74 | 12.3 | 3.5 | 11 | 15 | 11 | 30 | 15.3 | 10.5 | > 24 | 15.5 | 8.2 | 40 | 1.42 | 7 | – | Activity [17]: 9 days; Activity [18]: 21 days; Activity (Mus musculus): Active; IC50 (Protein smoothened): 1.4 nM
2 | CC1=C2C[C@H]3[C@@H](CC[C@@H]4CNC(=O)CC[C@@]43C)[C@@H]2CC[C@@]2(C1)O[C@@H]1C[C@H](C)CN[C@H]1[C@H]2C | 100 | 100 | 97 | 100 | 8.33 | 10.5 | 5.5 | 13.3 | 2 | 4.9 | 3 | 3 | 5.4 | 6.5 | 3.8 | 30 | 1.08 | 25 | 4.3 | Activity [21]: 9 days; Activity [22]: 10 days
3 | CC1=C2C[C@H]3[C@@H](CC[C@@H]4Cc5[nH]ncc5C[C@@]43C)[C@@H]2CC[C@@]2(C1)O[C@@H]1C[C@H](C)CN[C@H]1[C@H]2C | 52 | 34 | 73 | 84 | 33.3 | 125 | 10 | 30 | 9 | 13 | 6 | 3 | 1.2 | 6.8 | 5.6 | 80 | – | 13 | 13 | Activity [23]: 9 days; Activity [24]: 19 days; half-life at 0.5 µM (in vitro; liver microsomes): 2 h
